Results pooled from the literature.
Each line is one published result; the experiments were not run side by side.
Target: Vascular endothelial growth factor receptor 2 (KDR, Homo sapiens, UniProt P35968)

COc1cnc(Nc2cccc(S(N)(=O)=O)c2)nc1N1CCN(c2ccccc2)C(=O)C1
remaining binding (binding; competition with immobilised ligand; 1 µM): 100%

N[C@@H]1CCN(c2nccc(-c3cnn4ncccc34)n2)C1
remaining binding (binding; 1 µM): 100%

COCCOc1nc(-c2ccc(Cl)nc2)nc2c1CN(C(=O)c1ncn3ccccc13)CC2
remaining binding (cell-free assay; competition with immobilised ligand; 0.1 µM): 100%

Cc1cnn2ncc(-c3ccnc(N(C)C)n3)c2c1
remaining binding (binding; 1 µM): 96%

CN(C)C(=O)Cn1cc(-c2nc(C3(c4ccc(-c5cnc(N)nc5)cc4)CC3)no2)cn1
remaining binding (cell-free assay; competition with immobilised ligand; 1 µM): 70%

CN(C)c1nccc(-c2cnc3ncccn23)n1
remaining binding (binding; 1 µM): 90%

CNC(=O)[C@@H]1CC[C@@H](n2c(-c3ccc4cnccc4c3)nc3ccc(C(=O)NCc4cccc(C(N)=O)c4)cc32)C1
remaining binding (binding; competition with immobilised ligand; 1 µM): 69%

CN(C)c1ncc(F)c(-c2cnn3ncccc23)n1
remaining binding (binding; 1 µM): 75%

Nc1cnc(N2CCc3cc(S(=O)(=O)Nc4c(F)cc(Cl)cc4F)cc(N4CCCC4=O)c32)nc1
remaining binding (cell-free assay; competition with immobilised ligand; 1 µM): 81%

C[C@@H]1CCN(c2nccc(-c3cnn4ncccc34)n2)C1
remaining binding (binding; 1 µM): 87%

CC(C)CC(=O)N1CCc2nc(-c3ccc(Br)cc3)nc(N(C)Cc3ccccc3)c2C1
remaining binding (cell-free assay; competition with immobilised ligand; 0.1 µM): 100%

O=C(NCC1CCOCC1)c1n[nH]cc1NC(=O)c1c(F)cccc1F
remaining binding (binding; competition with immobilised ligand; 1 µM): 82%

Nc1ncc2c(n1)-c1c([nH]c3ccc(C#CC4CC4)cc13)CCCC2
remaining binding (binding; competition with immobilised ligand; 1 µM): 90%

O=C(NCCCN1CCOCC1)c1ccc(Nc2nccc(-c3cc4ccccc4s3)n2)cc1
remaining binding (binding; competition with immobilised ligand; 1 µM): 72%

O=C(NCc1ncc(C(F)(F)F)cc1Cl)c1ccc2c(c1)C1(CCS(=O)(=O)CC1)[C@H](C1CC1)N2S(=O)(=O)c1ccc(F)cc1
remaining binding (cell-free assay; competition with immobilised ligand; 1 µM): 83%

C[C@@H]1CN(c2ccc3ncc(-c4ccc5[nH]nc(C6CC6)c5c4)n3n2)C[C@H](C)O1
remaining binding (binding; competition with immobilised ligand; 50 nM): 86%

O=C(O)[C@H]1[C@H](Cn2nnc3ccccc3c2=O)CC[C@@H]1C(=O)c1ccc(OCCC2CCOCC2)cc1
remaining binding (cell-free assay; competition with immobilised ligand; 1 µM): 88%

O=C(c1ccc(Nc2nccc(-c3cc4ccccc4s3)n2)cc1)N1CCC(N2CCCC2)CC1
remaining binding (binding; competition with immobilised ligand; 1 µM): 47%

CCC(=O)N[C@@H]1CC[C@H](C(=O)N(C)c2ccc(-c3nc4ccccc4o3)cc2)C1
remaining binding (cell-free assay; competition with immobilised ligand; 1 µM): 77%

Cc1cnc(Nc2ccc(C(=O)N3CCC(N4CCCC4)CC3)cc2)nc1-c1cc2ccccc2s1
remaining binding (binding; competition with immobilised ligand; 1 µM): 4.3%

CC(=O)C1=C(C)N(c2cccc(C(F)(F)F)c2)C(=O)N[C@@H]1c1ccc(C#N)nc1
remaining binding (cell-free assay; competition with immobilised ligand; 1 µM): 84%

CC(C)(C)c1ccc(-c2nc(CBr)nn2-c2cccc(O)c2)cc1
remaining binding (cell-free assay; competition with immobilised ligand; 10 µM): 83%

C=CC(=O)N1CCC(C(=O)NCC(=O)N2CCN(c3nc(-c4cnc(N)nc4C(F)F)nc(N4CCOCC4)n3)CC2)CC1
remaining binding (binding; competition with immobilised ligand; 1 µM): 81%

CN(c1nccc(-c2cnn3ncccc23)n1)C1CC1
remaining binding (binding; 1 µM): 100%

FC(F)(F)Oc1cccc(-c2cnc3ccc(-c4ccncc4)nn23)c1
remaining binding (cell-free assay; competition with immobilised ligand; 5 µM): 18%
